Laboratory results: ChEMBL document CHEMBL1933000, “Design, synthesis and antitumor activity of 4-aminoquinazoline derivatives targeting VEGFR-2 tyrosine kinase” (Bioorg Med Chem Lett, 2012)
Each block holds one molecule with its values, some of them ahead of it.

Assays:
[1] = test system: HUVEC; experiment: Antiproliferative activity against VEGF-stimulated HUVEC after 48 hrs by sulforhodamine B assay; conditions: Homo sapiens
[2] = Solubility of the compound in water; format: physicochemical; conditions: buffer
[3] = Dissociation constant, pKa of the compound; format: physicochemical
[4] = target: Vascular endothelial growth factor receptor 2 (Homo sapiens, UniProt P35968); experiment: Inhibition of human GST-tagged VEGFR2 intracellular domain using biotin-aminohexyl-EEEEYFELVAKKKK-NH2 as substrate after 30 mins by HTRF assay
[5] = target: Vascular endothelial growth factor receptor 1 (Homo sapiens, UniProt P17948); experiment: Inhibition of VEGFR1
[6] = target: Vascular endothelial growth factor receptor 3 (Homo sapiens, UniProt P35916); experiment: Inhibition of VEGFR3
[7] = target: Platelet-derived growth factor receptor alpha (Homo sapiens, UniProt P16234); experiment: Inhibition of PDGFRalpha
[8] = target: Fibroblast growth factor receptor 1 (Homo sapiens, UniProt P11362); experiment: Inhibition of FGFR1
[9] = target: Angiopoietin-1 receptor (Homo sapiens, UniProt Q02763); experiment: Inhibition of Tie2
[10] = target: Receptor tyrosine-protein kinase erbB-2 (Homo sapiens, UniProt P04626); experiment: Inhibition of HER2
[11] = Inhibition of AKT
[12] = target: Cyclin-dependent kinase 1 (Homo sapiens, UniProt P06493); experiment: Inhibition of CDK1
[13] = test system: HepG2; experiment: Antitumor activity against human HepG2 cells xenografted in BALB/c nude mouse assessed as tumor growth inhibition at 20 mg/kg, po qd at 3 doses for 15 days; format: functional; conditions: HepG2, 360 h, read-out: TGI
Outline: (§1)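 HepG2 hepatocarcinoma cells (1 × 10⁷) implanted sc in the flank of BALB/c-nu mice. Once-daily oral dosing of compound or vehicle began five days after implantation and ran 15 days at 20, 50 or 100 mg/kg. Tumor growth followed; %TGI; mean and SE, n = 8.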

[14] = test system: HepG2; experiment: Antitumor activity against human HepG2 cells xenografted in BALB/c nude mouse assessed as tumor growth inhibition at 50 mg/kg, po qd at 3 doses for 15 days; format: functional; conditions: HepG2, 360 h, read-out: TGI; outline: as §1
[15] = test system: HepG2; experiment: Antitumor activity against human HepG2 cells xenografted in BALB/c nude mouse assessed as tumor growth inhibition at 100 mg/kg, po qd at 3 doses for 15 days; format: functional; conditions: HepG2, 360 h, read-out: TGI; outline: as §1
[16] = test system: Mus musculus; experiment: Toxicity in nude BALB/c mouse xenografted with human HepG2 cells assessed as clinically observable signs of toxicity at 100 mg/kg, po qd at 3 doses for 15 days; format: organism-based; parameters: dose 100 mg/kg, route oral; conditions: in vivo, 360 h
Outline: (§2)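 BALB/c-nu mice bearing sc flank HepG2 xenografts received oral compound once daily for 15 days, top dose 100 mg/kg, starting five days after implantation. Animals were watched for clinically observable toxicity signs and for body weight loss; n = 8.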

[17] = test system: Mus musculus; experiment: Toxicity in nude BALB/c mouse xenografted with human HepG2 cells assessed as weight loss at 100 mg/kg, po qd at 3 doses for 15 days; format: organism-based; parameters: dose 100 mg/kg, route oral; conditions: in vivo, 360 h; outline: as §2
[18] = test system: HepG2; experiment: Antitumor activity against human HepG2 cells xenografted in BALB/c nude mouse assessed as tumor growth inhibition administered as po qd at 3 doses for 15 days; format: functional, organism-based; outline: as §1
[19] = Lipophilicity, log P of the compound; format: physicochemical; conditions: octanol/water

Chain of Vascular endothelial growth factor receptor 1 (P17948 whole entry): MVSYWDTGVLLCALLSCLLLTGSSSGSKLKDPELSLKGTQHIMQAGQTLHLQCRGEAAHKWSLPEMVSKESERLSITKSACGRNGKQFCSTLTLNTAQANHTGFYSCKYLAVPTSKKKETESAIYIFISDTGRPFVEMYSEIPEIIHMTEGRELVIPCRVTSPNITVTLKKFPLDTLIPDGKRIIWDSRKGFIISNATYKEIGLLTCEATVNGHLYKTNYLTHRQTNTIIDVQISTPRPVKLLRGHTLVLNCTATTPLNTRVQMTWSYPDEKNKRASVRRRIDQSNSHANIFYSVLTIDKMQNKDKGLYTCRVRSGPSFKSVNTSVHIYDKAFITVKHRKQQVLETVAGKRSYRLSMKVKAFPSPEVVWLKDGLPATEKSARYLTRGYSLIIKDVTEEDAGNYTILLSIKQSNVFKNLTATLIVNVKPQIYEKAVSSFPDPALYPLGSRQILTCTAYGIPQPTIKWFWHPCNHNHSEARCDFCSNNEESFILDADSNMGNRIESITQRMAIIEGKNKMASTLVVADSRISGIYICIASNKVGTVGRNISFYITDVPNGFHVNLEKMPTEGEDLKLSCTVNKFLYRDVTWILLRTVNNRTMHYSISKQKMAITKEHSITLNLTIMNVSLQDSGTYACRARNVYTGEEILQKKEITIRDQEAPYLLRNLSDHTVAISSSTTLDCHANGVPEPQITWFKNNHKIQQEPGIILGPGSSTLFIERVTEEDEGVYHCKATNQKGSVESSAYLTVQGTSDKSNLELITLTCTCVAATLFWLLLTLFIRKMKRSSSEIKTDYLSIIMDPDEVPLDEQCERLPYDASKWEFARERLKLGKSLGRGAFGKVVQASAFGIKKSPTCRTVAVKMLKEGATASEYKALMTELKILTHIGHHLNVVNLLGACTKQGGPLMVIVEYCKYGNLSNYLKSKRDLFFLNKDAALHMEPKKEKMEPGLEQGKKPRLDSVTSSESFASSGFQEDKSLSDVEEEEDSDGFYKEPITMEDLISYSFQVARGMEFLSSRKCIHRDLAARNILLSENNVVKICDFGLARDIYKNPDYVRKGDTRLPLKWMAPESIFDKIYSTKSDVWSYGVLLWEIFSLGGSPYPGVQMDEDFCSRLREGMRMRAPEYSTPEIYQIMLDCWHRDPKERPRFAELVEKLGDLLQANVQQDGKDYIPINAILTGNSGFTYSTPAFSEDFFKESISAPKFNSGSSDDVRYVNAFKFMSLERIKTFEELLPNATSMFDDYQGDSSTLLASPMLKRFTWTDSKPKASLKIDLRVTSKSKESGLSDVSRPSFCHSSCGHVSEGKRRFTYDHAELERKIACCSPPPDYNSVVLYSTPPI
Chain of Vascular endothelial growth factor receptor 2 (P35968 whole entry, the tested form may be a part): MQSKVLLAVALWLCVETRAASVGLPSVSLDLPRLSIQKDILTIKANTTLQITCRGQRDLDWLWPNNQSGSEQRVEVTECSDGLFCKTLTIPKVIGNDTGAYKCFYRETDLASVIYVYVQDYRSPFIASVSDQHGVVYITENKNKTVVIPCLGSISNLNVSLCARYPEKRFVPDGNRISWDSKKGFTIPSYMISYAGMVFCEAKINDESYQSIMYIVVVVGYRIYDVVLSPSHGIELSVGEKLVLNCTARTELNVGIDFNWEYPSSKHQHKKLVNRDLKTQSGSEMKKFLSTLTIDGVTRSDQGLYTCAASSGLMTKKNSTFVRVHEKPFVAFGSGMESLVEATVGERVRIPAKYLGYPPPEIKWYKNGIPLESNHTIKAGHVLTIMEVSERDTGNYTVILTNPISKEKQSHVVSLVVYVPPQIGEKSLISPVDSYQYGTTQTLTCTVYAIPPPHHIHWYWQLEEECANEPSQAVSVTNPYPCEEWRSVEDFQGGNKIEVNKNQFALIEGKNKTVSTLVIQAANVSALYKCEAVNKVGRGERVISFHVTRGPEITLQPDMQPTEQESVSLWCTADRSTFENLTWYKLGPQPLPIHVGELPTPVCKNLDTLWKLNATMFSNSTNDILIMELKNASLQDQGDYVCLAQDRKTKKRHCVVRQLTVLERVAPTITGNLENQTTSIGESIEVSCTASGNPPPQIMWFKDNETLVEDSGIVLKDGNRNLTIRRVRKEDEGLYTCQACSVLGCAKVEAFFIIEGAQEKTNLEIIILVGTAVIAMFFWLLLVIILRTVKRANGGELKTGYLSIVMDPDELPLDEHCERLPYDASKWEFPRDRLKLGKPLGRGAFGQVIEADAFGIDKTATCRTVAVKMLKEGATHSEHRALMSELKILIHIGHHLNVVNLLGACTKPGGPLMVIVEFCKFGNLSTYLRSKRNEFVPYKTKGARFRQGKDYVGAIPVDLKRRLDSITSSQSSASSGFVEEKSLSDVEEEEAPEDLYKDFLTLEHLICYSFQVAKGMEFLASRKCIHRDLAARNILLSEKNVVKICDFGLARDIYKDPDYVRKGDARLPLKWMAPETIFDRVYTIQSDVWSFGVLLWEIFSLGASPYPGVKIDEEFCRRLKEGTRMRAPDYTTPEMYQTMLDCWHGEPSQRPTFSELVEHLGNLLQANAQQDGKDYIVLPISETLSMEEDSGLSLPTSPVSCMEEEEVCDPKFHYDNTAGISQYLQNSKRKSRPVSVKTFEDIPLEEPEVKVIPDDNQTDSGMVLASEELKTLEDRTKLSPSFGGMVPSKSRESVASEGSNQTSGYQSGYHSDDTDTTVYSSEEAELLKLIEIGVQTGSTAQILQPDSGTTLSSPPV
Chain of Vascular endothelial growth factor receptor 3 (P35916 whole entry): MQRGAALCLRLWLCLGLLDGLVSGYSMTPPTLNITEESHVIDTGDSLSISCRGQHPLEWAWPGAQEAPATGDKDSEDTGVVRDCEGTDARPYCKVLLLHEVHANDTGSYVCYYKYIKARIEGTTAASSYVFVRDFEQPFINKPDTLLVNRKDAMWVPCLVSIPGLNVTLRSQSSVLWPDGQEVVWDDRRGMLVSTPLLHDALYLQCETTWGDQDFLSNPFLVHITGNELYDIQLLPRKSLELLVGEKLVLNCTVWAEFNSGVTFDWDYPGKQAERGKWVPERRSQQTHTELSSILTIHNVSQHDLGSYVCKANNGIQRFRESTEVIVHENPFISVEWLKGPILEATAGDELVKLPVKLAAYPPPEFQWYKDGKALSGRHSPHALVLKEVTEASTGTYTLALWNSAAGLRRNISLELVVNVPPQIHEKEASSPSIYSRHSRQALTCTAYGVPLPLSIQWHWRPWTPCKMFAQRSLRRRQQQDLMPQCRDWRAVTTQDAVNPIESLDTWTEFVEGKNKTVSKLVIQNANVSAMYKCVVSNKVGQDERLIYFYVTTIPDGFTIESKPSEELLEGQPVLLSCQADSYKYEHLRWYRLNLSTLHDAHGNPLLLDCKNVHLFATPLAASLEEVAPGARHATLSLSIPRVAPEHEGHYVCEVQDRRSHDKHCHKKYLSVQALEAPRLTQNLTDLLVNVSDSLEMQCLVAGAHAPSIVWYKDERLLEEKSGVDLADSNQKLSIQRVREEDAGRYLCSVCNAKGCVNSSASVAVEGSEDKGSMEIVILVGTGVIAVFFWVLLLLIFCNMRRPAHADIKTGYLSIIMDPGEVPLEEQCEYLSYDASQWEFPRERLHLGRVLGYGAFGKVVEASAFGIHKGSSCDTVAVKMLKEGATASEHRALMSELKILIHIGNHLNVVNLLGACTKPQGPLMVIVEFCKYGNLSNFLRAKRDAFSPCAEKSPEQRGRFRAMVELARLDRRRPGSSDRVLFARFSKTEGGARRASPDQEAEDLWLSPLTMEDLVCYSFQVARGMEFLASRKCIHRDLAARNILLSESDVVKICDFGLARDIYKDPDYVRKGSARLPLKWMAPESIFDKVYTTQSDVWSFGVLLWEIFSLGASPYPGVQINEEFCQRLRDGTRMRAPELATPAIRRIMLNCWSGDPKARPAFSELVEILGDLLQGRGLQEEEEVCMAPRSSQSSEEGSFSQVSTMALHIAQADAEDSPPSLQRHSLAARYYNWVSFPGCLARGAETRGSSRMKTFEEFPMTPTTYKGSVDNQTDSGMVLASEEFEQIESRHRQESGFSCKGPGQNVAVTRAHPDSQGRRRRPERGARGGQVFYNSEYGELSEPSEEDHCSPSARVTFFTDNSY
Chain of Cyclin-dependent kinase 1 (P06493 whole entry): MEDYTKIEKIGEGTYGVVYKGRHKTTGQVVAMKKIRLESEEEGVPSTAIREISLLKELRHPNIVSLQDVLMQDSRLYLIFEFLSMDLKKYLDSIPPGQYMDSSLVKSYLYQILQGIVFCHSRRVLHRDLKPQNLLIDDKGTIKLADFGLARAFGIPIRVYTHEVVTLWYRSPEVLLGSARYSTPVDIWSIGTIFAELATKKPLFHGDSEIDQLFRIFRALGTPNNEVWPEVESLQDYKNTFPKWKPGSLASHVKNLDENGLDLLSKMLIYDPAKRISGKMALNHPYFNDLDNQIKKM

SMILES: COc1cc2c(Nc3ccc(NC(=O)Nc4cccc(F)c4)cc3)ncnc2cc1OCC1CCN(C)CC1
IC50 [1]: 179 nM

solubility [2]: soluble
SMILES: COc1cc2c(Nc3ccc(Br)cc3F)ncnc2cc1OCC1CCN(C)CC1 [VANDETANIB]
IC50 [1]: 187 nM

SMILES: COc1cc2c(Nc3ccc(NC(=O)Nc4cccc(F)c4)c(F)c3)ncnc2cc1OCC1CCN(C)CC1
IC50 [1]: 185 nM

SMILES: CN1CCC(COc2ccc3c(Nc4ccc(NC(=O)NC5CC5)cc4)ncnc3c2)CC1
IC50 [1]: 324 nM

SMILES: CN1CCC(COc2ccc3c(Nc4ccc(NC(=O)Nc5cccc(F)c5)c(Cl)c4)ncnc3c2)CC1
IC50 [1]: 132 nM

SMILES: CN1CCC(COc2ccc3c(Nc4ccc(CC(=O)Nc5ccc(Cl)c(C(F)(F)F)c5)cc4)ncnc3c2)CC1
IC50 [1]: 258 nM

SMILES: Cc1ccc(NC(=O)Nc2ccc(Nc3ncnc4cc(OCC5CCN(C)CC5)ccc34)cc2)cc1Br
IC50 [1]: 196 nM

SMILES: CN1CCC(COc2ccc3c(Nc4ccc(NC(=O)Nc5cccc(F)c5)c(F)c4)ncnc3c2)CC1
IC50 [1]: 67 nM

pKa [3]: 8.1
SMILES: CN1CCCCC1

SMILES: CN1CCC(COc2ccc3c(Nc4ccc(NC(=O)Nc5ccc(F)c(F)c5)cc4)ncnc3c2)CC1
IC50 [1]: 89 nM

SMILES: CN1CCC(COc2ccc3c(Nc4ccc(NC(=O)Nc5ccc(Br)cc5F)cc4)ncnc3c2)CC1
IC50 [1]: 233 nM

SMILES: CN1CCC(COc2ccc3c(Nc4ccc(CC(=O)Nc5cccc(F)c5)cc4)ncnc3c2)CC1
IC50 [1]: 237 nM

IC50 [4]: 5.5 nM | IC50 [5]: 1920 nM | IC50 [6]: 9.6 nM | IC50 [7]: 1360 nM | IC50 [8]: > 10000 nM | IC50 [9]: > 10000 nM | IC50 [10]: > 10000 nM | IC50 [11]: 8710 nM | IC50 [12]: 10000 nM
SMILES: CN1CCC(COc2ccc3c(Nc4ccc(NC(=O)Nc5cccc(F)c5)cc4)ncnc3c2)CC1
IC50 [1]: 52 nM | inhibition in vivo at 20 mg/kg [13]: 25.6% | inhibition in vivo at 50 mg/kg [14]: 61.4% | inhibition in vivo at 100 mg/kg [15]: 83.6% | Activity [16]: Non-toxic | Activity [17]: Non-toxic | TGI [18]: Dose-dependent effect

SMILES: CCNC(=O)Nc1ccc(Nc2ncnc3cc(OCC4CCN(C)CC4)ccc23)cc1
IC50 [1]: 587 nM

logP [19]: 5
SMILES: CNC(=O)c1cc(Oc2ccc(NC(=O)Nc3ccc(Cl)c(C(F)(F)F)c3)cc2)ccn1 [SORAFENIB]

SMILES: CN1CCC(COc2ccc3c(Nc4ccc(CC(=O)Nc5ccc(F)c(F)c5)cc4)ncnc3c2)CC1
IC50 [1]: 308 nM

SMILES: CN1CCC(COc2ccc3c(Nc4ccc(NC(=O)Nc5ccc(Cl)c(C(F)(F)F)c5)cc4)ncnc3c2)CC1
IC50 [1]: 92 nM
